Source: ChEMBL document CHEMBL1137702, “Identification of hydrolytically stable and selective P2Y(1) receptor agonists” (Eur J Med Chem, 2009)
Active and inactive are the calls of the source. No cut-off for these calls is given here.

Legend:
[1] = molecular target: T1, Ectonucleoside triphosphate diphosphohydrolase 1 (Homo sapiens) (UniProt P49961); assay: Activity of human NTPDase 1 expressed in human 293T cells assessed as drug hydrolysis at 100 uM after 20 mins relative to ATP; assay type: cell-based; set-up: scale not given: the % may be the effect or the level left
T1 sequence (whole entry): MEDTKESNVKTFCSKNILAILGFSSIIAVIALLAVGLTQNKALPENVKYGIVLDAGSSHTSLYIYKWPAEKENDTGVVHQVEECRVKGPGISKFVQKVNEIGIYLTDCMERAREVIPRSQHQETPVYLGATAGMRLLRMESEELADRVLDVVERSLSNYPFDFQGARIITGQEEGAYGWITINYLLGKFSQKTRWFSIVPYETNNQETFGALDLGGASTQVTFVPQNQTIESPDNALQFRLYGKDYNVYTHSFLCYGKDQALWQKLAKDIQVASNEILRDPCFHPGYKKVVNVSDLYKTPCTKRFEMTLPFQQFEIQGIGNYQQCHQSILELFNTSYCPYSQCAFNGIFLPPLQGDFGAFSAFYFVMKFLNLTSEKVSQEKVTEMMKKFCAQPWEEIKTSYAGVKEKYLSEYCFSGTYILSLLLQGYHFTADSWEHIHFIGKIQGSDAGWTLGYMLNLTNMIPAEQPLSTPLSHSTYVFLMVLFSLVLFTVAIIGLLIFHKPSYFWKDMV
Outline: (§1)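 Human NTPDase1, 2, 3 or 8 in crude extracts of transfected 293T cells, pre-incubated 3 min at 37 °C in Tris-Ringer buffer pH 7.4. […] Untransfected-cell extract activity subtracted.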

[2] = molecular target: T2, Ectonucleoside triphosphate diphosphohydrolase 3 (Homo sapiens) (UniProt O75355); assay: Activity of human NTPDase 3 expressed in human 293T cells assessed as drug hydrolysis at 100 uM after 20 mins relative to ATP; assay type: cell-based; set-up: scale not given: the % may be the effect or the level left; outline: as §1
T2 sequence (whole entry): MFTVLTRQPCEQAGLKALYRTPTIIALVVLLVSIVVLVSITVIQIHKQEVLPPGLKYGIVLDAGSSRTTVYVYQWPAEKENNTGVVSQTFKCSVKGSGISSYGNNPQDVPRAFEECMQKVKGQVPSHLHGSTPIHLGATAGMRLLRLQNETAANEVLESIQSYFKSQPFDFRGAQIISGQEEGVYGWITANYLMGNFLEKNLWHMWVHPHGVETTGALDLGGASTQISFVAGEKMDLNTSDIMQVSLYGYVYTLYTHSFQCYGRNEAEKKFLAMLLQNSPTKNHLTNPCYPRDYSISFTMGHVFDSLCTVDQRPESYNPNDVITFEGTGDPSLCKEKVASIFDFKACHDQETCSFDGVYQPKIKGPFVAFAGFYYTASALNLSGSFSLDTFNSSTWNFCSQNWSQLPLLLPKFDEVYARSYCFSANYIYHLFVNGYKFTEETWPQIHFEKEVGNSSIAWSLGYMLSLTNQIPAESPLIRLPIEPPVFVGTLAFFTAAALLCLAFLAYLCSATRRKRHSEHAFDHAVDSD

[3] = molecular target: T1, Ectonucleoside triphosphate diphosphohydrolase 1 (Homo sapiens); assay: Inhibition of human NTPDase 1 expressed in human 293T cells; assay type: cell-based
[4] = molecular target: P2Y purinoceptor 6 (Rattus norvegicus) (UniProt Q63371); assay: Agonist activity at rat P2Y6 receptor expressed in human 1321N1 cells assessed as increase in intracellular calcium concentration at 100 uM by dual-excitation spectrofluorimetric analysis; assay type: functional, cell-based
P2Y purinoceptor 6 (Rattus norvegicus), sequence (Q63371 whole entry): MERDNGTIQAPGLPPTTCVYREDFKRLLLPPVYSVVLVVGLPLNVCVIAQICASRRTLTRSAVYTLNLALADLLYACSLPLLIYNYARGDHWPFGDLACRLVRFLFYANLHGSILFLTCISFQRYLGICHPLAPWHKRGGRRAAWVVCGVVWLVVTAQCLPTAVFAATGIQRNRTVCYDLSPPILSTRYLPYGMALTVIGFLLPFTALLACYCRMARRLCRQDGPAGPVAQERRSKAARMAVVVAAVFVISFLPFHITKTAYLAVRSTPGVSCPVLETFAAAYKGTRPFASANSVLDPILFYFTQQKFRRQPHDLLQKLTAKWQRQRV

[5] = molecular target: T2, Ectonucleoside triphosphate diphosphohydrolase 3 (Homo sapiens); assay: Inhibition of human NTPDase 3 expressed in human 293T cells; assay type: cell-based
[6] = molecular target: T3, Ectonucleotide pyrophosphatase/phosphodiesterase family member 1 (Homo sapiens) (UniProt P22413); assay: Inhibition of human NPP1 expressed in human 293T cells; assay type: cell-based
T3 sequence (whole entry): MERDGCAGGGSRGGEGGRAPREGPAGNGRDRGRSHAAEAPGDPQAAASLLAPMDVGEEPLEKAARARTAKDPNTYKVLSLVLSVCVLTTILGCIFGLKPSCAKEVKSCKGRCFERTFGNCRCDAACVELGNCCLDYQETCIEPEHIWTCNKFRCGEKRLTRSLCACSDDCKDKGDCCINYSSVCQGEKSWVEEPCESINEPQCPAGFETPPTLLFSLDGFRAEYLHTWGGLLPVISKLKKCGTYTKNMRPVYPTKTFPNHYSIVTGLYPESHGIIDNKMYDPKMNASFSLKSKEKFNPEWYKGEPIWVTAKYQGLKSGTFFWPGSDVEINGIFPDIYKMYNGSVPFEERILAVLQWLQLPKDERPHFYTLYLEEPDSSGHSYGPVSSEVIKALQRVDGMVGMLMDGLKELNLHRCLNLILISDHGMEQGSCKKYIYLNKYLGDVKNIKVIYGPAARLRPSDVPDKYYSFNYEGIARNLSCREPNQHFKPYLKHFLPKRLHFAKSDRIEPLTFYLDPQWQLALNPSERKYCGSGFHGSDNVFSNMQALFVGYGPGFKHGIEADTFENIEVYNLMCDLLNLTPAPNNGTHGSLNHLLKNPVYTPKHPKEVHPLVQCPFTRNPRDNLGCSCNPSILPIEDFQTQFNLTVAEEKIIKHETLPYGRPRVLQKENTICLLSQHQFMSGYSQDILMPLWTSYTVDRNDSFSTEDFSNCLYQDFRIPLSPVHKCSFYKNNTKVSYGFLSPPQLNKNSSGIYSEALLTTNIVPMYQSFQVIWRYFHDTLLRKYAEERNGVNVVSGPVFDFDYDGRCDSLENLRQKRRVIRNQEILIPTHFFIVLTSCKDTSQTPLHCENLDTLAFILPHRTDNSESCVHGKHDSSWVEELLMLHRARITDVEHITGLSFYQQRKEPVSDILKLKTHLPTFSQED

[7] = molecular target: T4, Ectonucleoside triphosphate diphosphohydrolase 8 (Homo sapiens) (UniProt Q5MY95); assay: Activity of human NTPDase 8 expressed in human 293T cells assessed as drug hydrolysis at 100 uM after 20 mins relative to ATP; assay type: cell-based; set-up: scale not given: the % may be the effect or the level left; outline: as §1
T4 sequence (whole entry): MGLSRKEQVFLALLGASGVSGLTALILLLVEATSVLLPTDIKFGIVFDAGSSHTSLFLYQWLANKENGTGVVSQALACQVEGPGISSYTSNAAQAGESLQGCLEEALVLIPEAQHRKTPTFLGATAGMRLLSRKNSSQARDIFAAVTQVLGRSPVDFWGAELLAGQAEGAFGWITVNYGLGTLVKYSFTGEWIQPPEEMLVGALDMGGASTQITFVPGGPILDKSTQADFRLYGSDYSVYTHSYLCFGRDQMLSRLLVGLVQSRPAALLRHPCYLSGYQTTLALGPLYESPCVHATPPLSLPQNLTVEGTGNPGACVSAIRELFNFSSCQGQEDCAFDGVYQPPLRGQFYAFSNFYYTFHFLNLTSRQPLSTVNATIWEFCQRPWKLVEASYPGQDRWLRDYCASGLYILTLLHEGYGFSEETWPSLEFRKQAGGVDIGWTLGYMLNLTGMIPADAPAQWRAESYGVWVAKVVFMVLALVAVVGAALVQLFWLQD

| SMILES | Activity [1] [%] | Activity [2] [%] | Activity [3] | Activity [4] | Activity [5] | Activity [6] | Activity [7] [%] |
| --- | --- | --- | --- | --- | --- | --- | --- |
| CSc1nc(N)c2ncn([C@@H]3O[C@H](COP(=O)(O)OP(=O)(O)CP(=O)(O)O)[C@@H](O)[C@H]3O)c2n1 | 8 | 7 | inactive | Active | inactive | inactive | 7 |
| BP(=O)(OC[C@H]1O[C@@H](n2cnc3c(N)nc(SC)nc32)[C@H](O)[C@@H]1O)OP(=O)(O)CP(=O)(O)O (single isomer, unassigned; diastereomer A) | < 1 | 2 | inactive | – | inactive | inactive | 4 |
| BP(=O)(OC[C@H]1O[C@@H](n2cnc3c(N)ncnc32)[C@H](O)[C@@H]1O)OP(=O)(O)CP(=O)(O)O (single isomer, unassigned; diastereomer B) | 0 | 6 | inactive | Active | inactive | inactive | < 1 |

Continued, values first:

| Activity [1] [%] | Activity [2] [%] | Activity [3] | Activity [4] | Activity [5] | Activity [6] | Activity [7] [%] | SMILES |
| --- | --- | --- | --- | --- | --- | --- | --- |
| 1 | 0 | inactive | – | inactive | inactive | 2 | BP(=O)(OC[C@H]1O[C@@H](n2cnc3c(N)ncnc32)[C@H](O)[C@@H]1O)OP(=O)(O)CP(=O)(O)O (stereo partly drawn) |
| < 1 | 2 | inactive | Active | inactive | inactive | 3 | BP(=O)(OC[C@H]1O[C@@H](n2cnc3c(N)nc(SC)nc32)[C@H](O)[C@@H]1O)OP(=O)(O)CP(=O)(O)O (single isomer, unassigned; diastereomer B) |
